Test results: ChEMBL document CHEMBL4411337, “2-Aminothiazole Derivatives as Selective Allosteric Modulators of the Protein Kinase CK2. 1. Identification of an Allosteric Binding Site” (J Med Chem, 2019)
Active and inactive are the calls of the source. No cut-off for these calls is given here.

How the values were obtained:
[1] = molecular target: Calcium/calmodulin-dependent protein kinase type 1 (Homo sapiens) (UniProt Q14012); assay: Inhibition of CAMK1 (unknown origin) assessed as residual activity at 50 uM relative to control
Summary of the method: (§1)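 Selectivity profiling against a panel of 44 human kinases. For each kinase, ATP was set to that kinase's Km. Values are residual activity in duplicate assays.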

[2] = molecular target: Tyrosine-protein kinase Lyn (Homo sapiens) (UniProt P07948); assay: Inhibition of LYN (unknown origin) assessed as residual activity at 50 uM relative to control; summary of the method: as §1
[3] = molecular target: Tyrosine-protein kinase Fyn (Homo sapiens) (UniProt P06241); assay: Inhibition of FYN (unknown origin) assessed as residual activity at 50 uM relative to control; summary of the method: as §1
[4] = molecular target: Casein kinase II alpha/beta (Homo sapiens) (UniProt P67870+P68400); assay: Inhibition of recombinant human GST-tagged CK2alpha2/CK2beta2 at 20 uM in presence of ATP and increasing CK2beta levels by radiometric kinase assay; type: protein-complex assay
Summary of the method: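 CK2α fixed at 150 nM and inhibitor fixed at 20 μM. CK2β was titrated at increasing concentrations and activity was read in the radiometric assay.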

[5] = molecular target: Dual specificity mitogen-activated protein kinase kinase 1 (Homo sapiens) (UniProt Q02750); assay: Inhibition of MEK1 (unknown origin) assessed as residual activity at 50 uM relative to control; summary of the method: as §1
[6] = molecular target: T1, Casein kinase II subunit alpha (Homo sapiens, UniProt P68400); assay: Mixed-type inhibition of recombinant human GST-tagged CK2alpha in presence of ATP by Lineweaver-Burk plot analysis
Target sequence in this assay (P68400 whole entry): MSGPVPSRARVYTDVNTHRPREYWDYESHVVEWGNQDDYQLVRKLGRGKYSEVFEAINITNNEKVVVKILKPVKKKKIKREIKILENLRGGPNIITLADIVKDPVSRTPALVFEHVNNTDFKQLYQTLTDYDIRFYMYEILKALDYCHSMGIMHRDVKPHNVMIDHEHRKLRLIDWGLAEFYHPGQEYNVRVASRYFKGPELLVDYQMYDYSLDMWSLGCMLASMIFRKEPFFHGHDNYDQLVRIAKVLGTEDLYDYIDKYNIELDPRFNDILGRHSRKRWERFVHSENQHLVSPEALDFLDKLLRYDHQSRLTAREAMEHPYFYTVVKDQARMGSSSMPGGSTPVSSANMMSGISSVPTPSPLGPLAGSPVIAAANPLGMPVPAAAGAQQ

[7] = molecular target: CDK6/cyclin D3 (Homo sapiens) (UniProt P30281+Q00534); assay: Inhibition of CDK6/cyclin D3 (unknown origin) assessed as residual activity at 50 uM relative to control; type: protein-complex assay; summary of the method: as §1
[8] = molecular target: Proto-oncogene tyrosine-protein kinase Src (Homo sapiens) (UniProt P12931); assay: Inhibition of cSRC (unknown origin) assessed as residual activity at 50 uM relative to control
Summary of the method: (§2)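 Profiling panel of 44 human kinases. ATP set to each kinase's Km. Run in duplicate; duplicates within 15–17% of each other.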

[9] = molecular target: Serine/threonine-protein kinase Chk2 (Homo sapiens) (UniProt O96017); assay: Inhibition of CHK2 (unknown origin) assessed as residual activity at 50 uM relative to control; summary of the method: as §1
[10] = molecular target: Ribosomal protein S6 kinase alpha-1 (Homo sapiens) (UniProt Q15418); assay: Inhibition of RSK1 (unknown origin) assessed as residual activity at 50 uM relative to control; summary of the method: as §2
[11] = molecular target: Ephrin type-A receptor 4 (Homo sapiens) (UniProt P54764); assay: Inhibition of EPHA4 (unknown origin) assessed as residual activity at 50 uM relative to control; summary of the method: as §1
[12] = molecular target: Epidermal growth factor receptor (Homo sapiens) (UniProt P00533); assay: Inhibition of EGFR (unknown origin) assessed as residual activity at 50 uM relative to control; summary of the method: as §1
[13] = molecular target: Serine/threonine-protein kinase mTOR (Homo sapiens) (UniProt P42345); assay: Inhibition of MTOR (unknown origin) assessed as residual activity at 50 uM relative to control; summary of the method: as §1
[14] = molecular target: Serine/threonine-protein kinase pim-1 (Homo sapiens) (UniProt P11309); assay: Inhibition of PIM1 (unknown origin) assessed as residual activity at 50 uM relative to control; summary of the method: as §1
[15] = molecular target: Inhibitor of nuclear factor kappa-B kinase subunit alpha (Homo sapiens) (UniProt O15111); assay: Inhibition of IKKalpha (unknown origin) assessed as residual activity at 50 uM relative to control; summary of the method: as §1
[16] = molecular target: CDK2/Cyclin A2 (Homo sapiens) (UniProt P24941+P20248); assay: Inhibition of CDK2/cyclin A (unknown origin) assessed as residual activity at 50 uM relative to control; type: protein-complex assay; summary of the method: as §1
[17] = molecular target: Cyclin-dependent kinase 1/cyclin B1 (Homo sapiens) (UniProt P06493+P14635); assay: Inhibition of CDK1/cyclin B (unknown origin) assessed as residual activity at 50 uM relative to control; type: protein-complex assay; summary of the method: as §1
[18] = molecular target: Glycogen synthase kinase-3 beta (Homo sapiens) (UniProt P49841); assay: Inhibition of GSK3beta (unknown origin) assessed as residual activity at 50 uM relative to control; summary of the method: as §1
[19] = molecular target: Dual specificity tyrosine-phosphorylation-regulated kinase 2 (Homo sapiens) (UniProt Q92630); assay: Inhibition of DYRK2 (unknown origin) assessed as residual activity at 50 uM relative to control; summary of the method: as §1
[20] = molecular target: Aurora kinase B (Homo sapiens) (UniProt Q96GD4); assay: Inhibition of aurora B (unknown origin) assessed as residual activity at 50 uM relative to control; summary of the method: as §2
[21] = molecular target: CDK9/cyclin T1 (Homo sapiens) (UniProt O60563+P50750); assay: Inhibition of CDK9/cyclin T1 (unknown origin) assessed as residual activity at 50 uM relative to control; type: protein-complex assay; summary of the method: as §1
[22] = molecular target: RAF proto-oncogene serine/threonine-protein kinase (Homo sapiens) (UniProt P04049); assay: Inhibition of cRAF (unknown origin) assessed as residual activity at 50 uM relative to control; summary of the method: as §2
[23] = molecular target: Cyclin-dependent kinase 7/ cyclin H (Homo sapiens) (UniProt P51946+P50613); assay: Inhibition of CDK7/cyclin H (unknown origin) assessed as residual activity at 50 uM relative to control; type: protein-complex assay; summary of the method: as §1
[24] = molecular target: T1, Casein kinase II subunit alpha; assay: Inhibition of recombinant human GST-tagged CK2alpha in presence of ATP by radiometric kinase assay
Target sequence in this assay (P68400 whole entry): as above

[25] = molecular target: Homeodomain-interacting protein kinase 3 (Homo sapiens) (UniProt Q9H422); assay: Inhibition of HIPK3 (unknown origin) assessed as residual activity at 50 uM relative to control; summary of the method: as §1
[26] = molecular target: Hepatocyte growth factor receptor (Homo sapiens) (UniProt P08581); assay: Inhibition of MET (unknown origin) assessed as residual activity at 50 uM relative to control; summary of the method: as §1
[27] = molecular target: T1, Casein kinase II subunit alpha; assay: Inhibition of CK2alpha (unknown origin) assessed as residual activity at 50 uM relative to control; summary of the method: as §1
[28] = molecular target: 5'-AMP-activated protein kinase catalytic subunit alpha-1 (Homo sapiens) (UniProt Q13131); assay: Inhibition of AMPKalpha1 (unknown origin) assessed as residual activity at 50 uM relative to control; summary of the method: as §1
Homo sapiens = species on record: Homo sapiens; assay: Inhibition of PKA (unknown origin) assessed as residual activity at 50 uM relative to control; summary of the method: as §1
[29] = molecular target: Cyclin-dependent kinase 2/cyclin E1 (Homo sapiens) (UniProt P24864+P24941); assay: Inhibition of CDK2/cyclin E (unknown origin) assessed as residual activity at 50 uM relative to control; type: protein-complex assay; summary of the method: as §1
[30] = molecular target: Platelet-derived growth factor receptor alpha (Homo sapiens) (UniProt P16234); assay: Inhibition of PDGFRalpha (unknown origin) assessed as residual activity at 50 uM relative to control; summary of the method: as §1
[31] = molecular target: Fibroblast growth factor receptor 1 (Homo sapiens) (UniProt P11362); assay: Inhibition of FGFR1 (unknown origin) assessed as residual activity at 50 uM relative to control; summary of the method: as §1
[32] = molecular target: Mitogen-activated protein kinase 1 (Homo sapiens) (UniProt P28482); assay: Inhibition of MAPK1 (unknown origin) assessed as residual activity at 50 uM relative to control; summary of the method: as §1
[33] = molecular target: Tyrosine-protein kinase ABL1 (Homo sapiens) (UniProt P00519); assay: Inhibition of ABL (unknown origin) assessed as residual activity at 50 uM relative to control; summary of the method: as §1

Chain of Ribosomal protein S6 kinase alpha-1 (Homo sapiens) (Q15418 whole entry): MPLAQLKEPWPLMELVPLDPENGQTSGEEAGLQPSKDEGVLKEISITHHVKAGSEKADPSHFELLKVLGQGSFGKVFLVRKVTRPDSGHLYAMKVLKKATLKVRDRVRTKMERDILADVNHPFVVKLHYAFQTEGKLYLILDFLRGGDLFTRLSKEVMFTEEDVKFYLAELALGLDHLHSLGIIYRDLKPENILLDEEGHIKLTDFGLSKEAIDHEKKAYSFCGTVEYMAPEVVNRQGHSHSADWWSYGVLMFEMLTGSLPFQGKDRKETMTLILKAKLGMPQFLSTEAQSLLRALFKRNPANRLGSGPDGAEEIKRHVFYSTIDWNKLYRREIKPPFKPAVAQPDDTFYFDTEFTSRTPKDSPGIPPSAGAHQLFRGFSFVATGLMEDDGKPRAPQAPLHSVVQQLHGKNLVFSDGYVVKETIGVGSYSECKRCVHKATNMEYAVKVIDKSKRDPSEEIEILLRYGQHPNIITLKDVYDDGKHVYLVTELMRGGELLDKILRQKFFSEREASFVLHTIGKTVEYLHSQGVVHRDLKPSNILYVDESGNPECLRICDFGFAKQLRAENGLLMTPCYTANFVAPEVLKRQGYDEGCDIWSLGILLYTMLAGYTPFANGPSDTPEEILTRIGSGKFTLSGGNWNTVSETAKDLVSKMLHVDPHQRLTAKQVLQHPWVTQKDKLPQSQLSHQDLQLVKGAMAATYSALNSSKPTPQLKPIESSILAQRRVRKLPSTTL
Chain of Glycogen synthase kinase-3 beta (Homo sapiens) (P49841 whole entry, looked up): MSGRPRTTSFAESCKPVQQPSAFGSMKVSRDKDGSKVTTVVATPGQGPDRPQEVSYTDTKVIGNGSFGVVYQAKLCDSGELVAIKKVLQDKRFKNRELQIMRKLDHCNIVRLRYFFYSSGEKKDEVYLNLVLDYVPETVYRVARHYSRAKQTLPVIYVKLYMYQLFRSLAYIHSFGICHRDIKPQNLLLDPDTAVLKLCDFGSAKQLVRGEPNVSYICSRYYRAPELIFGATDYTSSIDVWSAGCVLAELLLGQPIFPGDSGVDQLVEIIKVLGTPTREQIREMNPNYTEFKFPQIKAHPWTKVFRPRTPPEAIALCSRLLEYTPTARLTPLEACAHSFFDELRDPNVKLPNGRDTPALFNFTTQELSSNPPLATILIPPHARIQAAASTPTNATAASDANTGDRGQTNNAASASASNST
Chain of Cyclin-dependent kinase 1/cyclin B1 (Homo sapiens) (P06493 whole entry, looked up): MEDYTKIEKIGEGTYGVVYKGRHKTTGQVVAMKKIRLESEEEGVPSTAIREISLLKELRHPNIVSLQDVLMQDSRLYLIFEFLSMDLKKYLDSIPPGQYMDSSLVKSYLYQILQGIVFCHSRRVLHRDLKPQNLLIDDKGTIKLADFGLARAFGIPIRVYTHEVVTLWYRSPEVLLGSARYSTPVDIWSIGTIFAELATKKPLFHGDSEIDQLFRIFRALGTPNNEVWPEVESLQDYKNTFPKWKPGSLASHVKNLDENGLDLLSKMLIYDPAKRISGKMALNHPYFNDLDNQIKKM
Chain of Cyclin-dependent kinase 1/cyclin B1 (Homo sapiens) (P14635 whole entry, looked up): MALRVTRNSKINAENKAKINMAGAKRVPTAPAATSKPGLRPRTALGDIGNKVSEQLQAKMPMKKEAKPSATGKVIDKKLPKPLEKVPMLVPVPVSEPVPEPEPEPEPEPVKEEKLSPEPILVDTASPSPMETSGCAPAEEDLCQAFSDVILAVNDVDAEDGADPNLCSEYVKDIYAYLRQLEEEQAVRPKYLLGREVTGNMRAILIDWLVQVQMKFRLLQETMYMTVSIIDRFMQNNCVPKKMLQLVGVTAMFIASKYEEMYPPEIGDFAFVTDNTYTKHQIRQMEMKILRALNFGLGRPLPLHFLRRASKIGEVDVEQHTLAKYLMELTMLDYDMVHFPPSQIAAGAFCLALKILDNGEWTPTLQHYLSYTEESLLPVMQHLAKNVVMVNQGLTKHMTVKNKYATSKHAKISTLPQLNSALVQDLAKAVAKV
Chain of Proto-oncogene tyrosine-protein kinase Src (Homo sapiens) (P12931 2-536 limits assumed): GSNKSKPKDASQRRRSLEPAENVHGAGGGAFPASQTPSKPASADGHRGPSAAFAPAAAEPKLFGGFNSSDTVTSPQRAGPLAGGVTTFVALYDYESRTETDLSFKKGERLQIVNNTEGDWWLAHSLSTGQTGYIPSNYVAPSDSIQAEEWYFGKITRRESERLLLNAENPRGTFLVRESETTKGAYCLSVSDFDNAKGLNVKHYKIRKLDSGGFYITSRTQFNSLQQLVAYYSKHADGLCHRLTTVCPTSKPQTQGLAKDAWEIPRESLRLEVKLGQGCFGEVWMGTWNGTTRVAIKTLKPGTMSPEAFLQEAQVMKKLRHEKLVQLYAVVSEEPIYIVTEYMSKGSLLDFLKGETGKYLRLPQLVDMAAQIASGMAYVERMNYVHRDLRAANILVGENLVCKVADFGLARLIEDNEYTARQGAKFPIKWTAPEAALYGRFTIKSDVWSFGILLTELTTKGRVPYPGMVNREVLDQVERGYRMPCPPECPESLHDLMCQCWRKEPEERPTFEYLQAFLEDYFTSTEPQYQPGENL
Chain of Inhibitor of nuclear factor kappa-B kinase subunit alpha (Homo sapiens) (O15111 whole entry): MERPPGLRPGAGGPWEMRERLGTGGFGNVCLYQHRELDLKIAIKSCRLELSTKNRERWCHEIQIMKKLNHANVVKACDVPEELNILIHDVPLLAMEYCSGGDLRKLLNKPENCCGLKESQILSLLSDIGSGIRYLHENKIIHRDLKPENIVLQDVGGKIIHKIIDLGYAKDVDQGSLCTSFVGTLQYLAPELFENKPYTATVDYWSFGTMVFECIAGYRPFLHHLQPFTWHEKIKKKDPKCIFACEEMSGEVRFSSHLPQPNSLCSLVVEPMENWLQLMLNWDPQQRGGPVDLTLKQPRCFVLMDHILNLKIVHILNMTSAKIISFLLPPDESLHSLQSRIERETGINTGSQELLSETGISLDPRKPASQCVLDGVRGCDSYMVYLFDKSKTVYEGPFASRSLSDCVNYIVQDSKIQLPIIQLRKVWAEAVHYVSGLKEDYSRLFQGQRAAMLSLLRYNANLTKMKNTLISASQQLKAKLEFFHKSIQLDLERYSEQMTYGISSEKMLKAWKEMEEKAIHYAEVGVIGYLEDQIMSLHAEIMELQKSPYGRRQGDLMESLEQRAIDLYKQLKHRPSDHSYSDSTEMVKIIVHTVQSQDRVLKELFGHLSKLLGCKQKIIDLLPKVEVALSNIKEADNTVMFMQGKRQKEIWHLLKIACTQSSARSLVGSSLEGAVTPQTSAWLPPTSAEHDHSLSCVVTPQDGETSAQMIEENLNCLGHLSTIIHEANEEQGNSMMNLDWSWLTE
Chain of Calcium/calmodulin-dependent protein kinase type 1 (Homo sapiens) (Q14012 whole entry, looked up): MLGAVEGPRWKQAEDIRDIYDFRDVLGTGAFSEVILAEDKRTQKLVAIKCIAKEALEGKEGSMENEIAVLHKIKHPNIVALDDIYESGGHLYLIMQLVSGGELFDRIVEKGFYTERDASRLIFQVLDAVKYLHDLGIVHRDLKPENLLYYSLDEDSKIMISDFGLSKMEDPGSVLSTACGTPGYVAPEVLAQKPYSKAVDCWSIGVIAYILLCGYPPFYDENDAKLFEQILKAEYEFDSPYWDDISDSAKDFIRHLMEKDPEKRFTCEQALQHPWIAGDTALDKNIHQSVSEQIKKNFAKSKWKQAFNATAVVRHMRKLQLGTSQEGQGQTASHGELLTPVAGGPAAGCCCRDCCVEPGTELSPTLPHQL
Chain of Dual specificity mitogen-activated protein kinase kinase 1 (Homo sapiens) (Q02750 whole entry): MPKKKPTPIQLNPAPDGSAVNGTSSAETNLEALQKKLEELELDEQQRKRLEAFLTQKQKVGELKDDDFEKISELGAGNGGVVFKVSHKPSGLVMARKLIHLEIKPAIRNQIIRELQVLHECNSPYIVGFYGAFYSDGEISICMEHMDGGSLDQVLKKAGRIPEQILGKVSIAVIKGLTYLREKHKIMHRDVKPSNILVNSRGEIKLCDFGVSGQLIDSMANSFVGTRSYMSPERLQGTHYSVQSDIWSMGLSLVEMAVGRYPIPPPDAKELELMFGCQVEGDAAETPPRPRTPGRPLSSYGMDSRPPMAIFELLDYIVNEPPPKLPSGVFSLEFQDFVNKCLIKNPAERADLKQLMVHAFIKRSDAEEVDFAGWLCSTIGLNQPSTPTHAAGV
Chain of Serine/threonine-protein kinase pim-1 (Homo sapiens) (P11309 whole entry, looked up): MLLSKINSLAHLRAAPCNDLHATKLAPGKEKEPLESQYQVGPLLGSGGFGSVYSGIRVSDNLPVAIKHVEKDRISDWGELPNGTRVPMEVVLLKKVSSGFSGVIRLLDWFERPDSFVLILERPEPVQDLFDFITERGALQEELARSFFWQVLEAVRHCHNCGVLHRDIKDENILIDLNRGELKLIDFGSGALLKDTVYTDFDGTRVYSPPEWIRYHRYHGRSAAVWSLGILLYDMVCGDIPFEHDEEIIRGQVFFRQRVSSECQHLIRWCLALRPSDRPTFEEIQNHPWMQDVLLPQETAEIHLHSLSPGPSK

`O=C(O)c1ccc(Nc2nc(-c3cccc([N+](=O)[O-])c3)cs2)cc1` showed an Activity [1] of 101%, an Activity [2] of 104% and an Activity [3] of 97%. For the same compound, the inhibition [4] was “Active”, the Activity [5] was 103% and the Ki [6] was 1.6 µM. For the same compound, the Activity [7] was 95%, the Activity [8] was 97% and the Activity [9] was 89%. For the same compound, the Activity [10] was 99%, the Activity [11] was 45% and the Activity [12] was 26%. For the same compound, the Activity [13] was 104%, the Activity [14] was 46% and the Activity [15] was 103%. For the same compound, the Activity [16] was 86%, the Activity [17] was 89% and the Activity [18] was 79%. It also gave an Activity [19] of 78%, an Activity [20] of 74% and an Activity [21] of 99%. The Activity [22] was 92%, the Activity [23] was 104% and the IC50 [24] was 7 µM. For the same compound, the Activity [25] was 98%, the Activity [26] was 102% and the Activity [27] was 0%. The Activity [28] was 71%, the Activity (Homo sapiens) was 87% and the Activity [29] was 101%. For the same compound, the Activity [30] was 65%, the Activity [31] was 97% and the Activity [32] was 84%. For the same compound, the Activity [33] was 104%.
